# Assay results gathered from unrelated publications.
# Lines come from different studies, so protocols differ.
# LRRK2 G2019S: Leucine-rich repeat serine/threonine-protein kinase 2 (LRRK2, Homo sapiens, UniProt Q5S007, G2019S)
# LRRK2: Leucine-rich repeat serine/threonine-protein kinase 2 (LRRK2, Homo sapiens, UniProt Q5S007)
Structure (SMILES),target,assay,setting,quantity,value
Cc1cc(S(=O)(=O)N[C@H]2CC[C@H](CN3CCN(c4ccc(C5CCC(=O)NC5=O)cc4F)CC3)CC2)ccc1Nc1ncc(C(F)(F)F)c(N2CCC[C@](C)(O)C2)n1 (stereo partly drawn),LRRK2 G2019S,"binding, competition with immobilised ligand",1 µM,remaining binding,4%
COc1ccc2[nH]c3c4[nH]c5ccc(OC)cc5c4c4c(c3c2c1)C(=O)NC4=O,LRRK2,binding,1 µM,remaining binding,2.8%
CC#CC(=O)N1CCC[C@H]1c1nc(-c2ccc(C(=O)Nc3ccccn3)cc2)c2c(N)nccn12,LRRK2 G2019S,"enzyme activity, inhibitor",1 µM,inhibition,0%
CCCCC(=O)Nc1ccc(-c2ccc3ncn(CCC)c(=O)c3c2)cn1,LRRK2,"binding, competition with immobilised ligand",0.5 µM,remaining binding,100%
CN1CCN(C(=O)c2ccc(NC(=O)Nc3ccc(N(C)c4ccnc(Nc5ccc(CS(C)(=O)=O)cc5)n4)cc3)cc2)CC1,LRRK2,binding,1 µM,remaining binding,74%
Cc1cc(O)c(-c2ccc([C@@H](C)CN(C)C)cc2)c2c1[nH]c(=O)c1sccc12,LRRK2,"enzyme activity, inhibitor",0.1 µM,inhibition,-15.8%
CC(C)S(=O)(=O)c1ccc2nccc(Nc3ccc4sc(C5CCCC5)nc4c3)c2c1,LRRK2,"enzyme activity, inhibitor",1 µM,activity vs control,120%
CNS(=O)(=O)c1ccc(Nc2ncc(C(F)(F)F)c(N3CCC[C@](C)(O)C3)n2)c(C)c1,LRRK2,"binding, competition with immobilised ligand",1 µM,remaining binding,12%
C1=C/COCc2cc(ccc2OCCN2CCCC2)Nc2nccc(n2)-c2cccc(c2)COC/1,LRRK2 G2019S,binding,0.1 µM,remaining binding,100%
Cc1ccc(NC(=O)c2ccnc(C(F)(F)F)c2)cc1-c1cc(OCCO)nc(N2CCOCC2)c1,LRRK2,binding,1 µM,remaining binding,100%
C#Cc1cc(-c2cc(Nc3nc(N[C@@H](C)c4ccc(F)cn4)ncc3Cl)n[nH]2)ccc1C=O,LRRK2 G2019S,"enzyme activity, inhibitor",0.2 µM,inhibition,23%
C[C@]1(O)CCCN(c2nc(Nc3ccc(S(=O)(=O)N[C@H]4CC[C@H](CN5CCN(c6ccc(C7CCC(=O)NC7=O)cc6F)CC5)CC4)cc3F)ncc2C(F)(F)F)C1 (stereo partly drawn),LRRK2 G2019S,"binding, competition with immobilised ligand",1 µM,remaining binding,39%
